The compounds below were run on Rattus norvegicus (assay: Compound was evaluated for blood acetaldehyde levels elicited by compound after ethanol administration to rat). Conditions: not given.
Type: functional
Outline: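 Fasted male Sprague-Dawley rats (160–200 g) got test agent at 1.0 mmol/kg ip at time zero, suspended in 2% aqueous CMC (peanut oil for the trifluoroacetyl pro-prodrug and N1-EtCP). Ethanol 2.0 g/kg ip followed at 2 h. Rats were killed 1 h after ethanol and blood AcH was measured. Chlorpropamide served as positive control and vehicle alone as control. Groups of three were used, repeated with three more when active. Results are mean ± SEM, ANOVA with Newman-Keuls.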

Structure (SMILES)	Acetaldehyde level [µM]
CCCN(C(=O)N(CC)S(=O)(=O)c1ccc(Cl)cc1)C(=O)C(F)(F)F	~450
CCCNC(=O)SCc1ccccc1	550
CCCNC(=O)N(CC)S(=O)(=O)c1ccc(Cl)cc1	~410
CCCNC(=O)NS(=O)(=O)c1ccc(Cl)cc1 [CHLORPROPAMIDE]	~170
CCCNC(=O)N1C(=O)CNC1=O	~0
CCCNC(=O)N1C(=O)c2ccccc2S1(=O)=O	~500
CCCN1C(=O)CN(S(=O)(=O)c2ccc(Cl)cc2)C1=O	20
CCCNC(=O)n1c(=O)cc[nH]c1=O	700
C=CCN(C(=O)NCCC)S(=O)(=O)c1ccc(Cl)cc1	~750

These compounds were tested against Aldehyde dehydrogenase, mitochondrial ALDH2 (Rattus norvegicus) (UniProt P11884) (assay: Evaluated for inhibition of hepatic mitochondrial Aldehyde dehydrogenase (ALDH) from rat). Conditions: concentration not given here.
Sequence of Aldehyde dehydrogenase, mitochondrial ALDH2 (Rattus norvegicus) (P11884 whole entry, looked up): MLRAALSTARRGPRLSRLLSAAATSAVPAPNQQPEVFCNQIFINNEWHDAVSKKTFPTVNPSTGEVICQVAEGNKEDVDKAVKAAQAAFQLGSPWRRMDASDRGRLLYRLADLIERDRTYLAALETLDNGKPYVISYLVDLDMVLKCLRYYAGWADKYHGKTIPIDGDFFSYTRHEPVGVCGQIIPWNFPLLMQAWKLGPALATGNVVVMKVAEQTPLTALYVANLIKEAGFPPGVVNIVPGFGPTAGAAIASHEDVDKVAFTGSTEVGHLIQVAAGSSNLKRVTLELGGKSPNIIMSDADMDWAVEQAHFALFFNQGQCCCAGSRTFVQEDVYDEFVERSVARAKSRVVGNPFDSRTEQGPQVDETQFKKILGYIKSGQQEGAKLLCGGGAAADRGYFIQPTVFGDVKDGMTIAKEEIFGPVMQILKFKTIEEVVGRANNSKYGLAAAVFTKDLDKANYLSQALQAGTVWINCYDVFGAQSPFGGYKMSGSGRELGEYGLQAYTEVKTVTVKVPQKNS

inhibition [%]	Structure (SMILES)
78	CCCNC(=O)N(CC)S(=O)(=O)c1ccc(Cl)cc1

Each compound was assayed against Aldehyde dehydrogenase, mitochondrial (Rattus norvegicus) (UniProt P11884) (assay: Compound was evaluated for inhibition of class II aldehyde dehydrogenase in intact rat liver mitochondria in vitro at 1 mM). Conditions: not given.

Structure (SMILES)	Inhibition [%]
CCCNC(=O)N(C)S(=O)(=O)c1ccc(Cl)cc1	49

The compounds below were run against Aldehyde dehydrogenase, mitochondrial ALDH2 (Rattus norvegicus) (UniProt P11884) (assay: Evaluated for inhibition of class II mitochondrial Aldehyde dehydrogenase (ALDH) in osmotically disrupted mitochondria from rat). Conditions: concentration not given here.

inhibition [%]	Structure (SMILES)
74	CCCNC(=O)N(C)S(=O)(=O)c1ccc(Cl)cc1

Source: ChEMBL document CHEMBL1127425, “Latent alkyl isocyanates as inhibitors of aldehyde dehydrogenase in vivo” (1994)
